B1: tRNA (parent)
chain: GUUCCGUUGGCGUAAUGGUAACGCGUCUCCCUCCUAAGGAGAAGACUGCGGGUUCGAGUCCCGUACGGAACG

Variants of: B1
Assay: yeast fitness, log relative to wild type (ln ratio); higher = fitter; tRNA-Arg(CCU), competitive growth, 37 C, 1 M NaCl
How it was run: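 For each genotype, fitness is defined as the natural log of its generation number over the wild type's. The tRNA-Arg(CCU) variant library was on a HIS3 centromeric plasmid in BY4742 with the chromosomal gene removed, and pools were first grown 4 generations in SC-HIS at 30 °C and then ~6.5 generations (~26.5 h) in SC-HIS 1M NaCl at 37 °C. Generations were calculated from OD-scaled log2 output/input frequency, weighted by inverse variance across replicates, using counts from 125 bp paired-end Illumina sequencing.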

Variant	yeast fitness (ln)
U2C A43C C46U C66U A69G A70U C71U	-0.39
U2C G6U A69G A70G	-0.133
U2C A43C C66U A69G A70G	-0.169
G6A C27U A43C A69G A70G C71U	-0.371
G6U C27U C46U A69G C71U	-0.314
C46U A69G	-0.00396
G1A G6U C27U C66U A70U	-0.274
G1A U2G A43C A69G A70U	-0.159
G1A U2G G6A A43C C46U C66U C71U	-0.177
C27U C46U C66U A70U C71U	-0.197
U2C C27U C66A A69G A70G C71U	-0.142
G6U C66A A70G C71U	-0.233
G1A U2G G6A C46U C66U A70G	-0.11
G6U C66U A69G A70G	-0.271
U2C G6U C27U A43C C46U C66U A70U C71U	-0.317
G1A U2G G6A C27U C46U C66U A70U C71U	-0.0596
G6A C66U A69G	-0.0231
U2C G6A C27U C46U C66U A70G C71U	-0.0332
U2G G6A C27U A43C C66A A69G A70G	-0.368
G6A C27U A43C C46U C66A A69G A70G	-0.229
U2C G6A A43C A69G A70U C71U	-0.279
U2C G6U C27U A43C C46U C66U A69G A70U	-0.3
G1A G6A C46U C66U	-0.072
U2G G6A C27U A43C A70U	-0.119

Variant	yeast fitness (ln)
U2G G6A C27U C46U A69G	-0.149
G1A U2G A43C C46U C66A A70U C71U	-0.168
U2G G6A C27U C46U C66U A69G A70G	-0.199
U2C A43C C46U C66A A70U C71U	-0.169
G1A G6U A43C C66U	-0.232
G1A U2G G6A A43C C66U A70U	-0.434
U2C G6A A69G A70G	-0.0526
G1A U2G G6U C27U A43C C66U A70U	-0.47
G1A U2C G6U C71U	-0.159
G1A G6A C27U C46U C66U A69G A70G C71U	-0.698
U2C G6A C27U A43C C46U A70U C71U	-0.113
U2G G6U C66U A69G C71U	-0.239
G1A G6U A43C C66A A69G A70G C71U	-0.348
U2C G6A C27U A43C A69G A70G C71U	-0.256
U2C G6A A43C	-0.0449
U2G G6U A43C	-0.129
G1A U2G G6U C27U A43C C46U C66U A70U C71U	-0.647
G6A C27U C46U A69G A70U C71U	-0.331
G1A U2C G6A C46U C66U A70G C71U	0.0112
U2G G6U C66A	-0.0885
G1A U2G G6A A43C C46U A69G A70U	-0.0779
G6U C66U A69G A70G C71U	-0.293
U2C G6A C66U A70U	-0.0364
G1A C27U A43C C46U A69G A70G C71U	-0.336

Variant	yeast fitness (ln)
G1A C27U A43C C46U A70U C71U	-0.29
G1A U2G G6U A43C A70G	-0.263
G1A U2G C46U C66U	-0.0764
G1A U2C C27U C46U C66A A70G C71U	-0.262
G1A U2G G6A C27U A43C C71U	-0.357
C27U A43C A70U	-0.185
U2C A43C A69G C71U	-0.138
U2G C27U A43C C46U C66U A69G	-0.231
G1A U2G G6U A43C	-0.257
G6U C66U A69G C71U	-0.374
G1A A43C C66U A69G C71U	-0.377
U2G G6U C46U C66U A69G A70U C71U	-0.39
G6A A43C C46U C66U A69G A70U	-0.159
G1A G6U C46U C66U A69G A70G C71U	-0.216
U2C G6A C46U C66U A69G A70U C71U	-0.419
U2G G6A A43C A69G A70G C71U	-0.233
G6A A43C A70G	-0.223
G1A U2C C27U C46U	-0.00588
G1A U2G G6A C27U A43C C46U C66U A70U	-0.226
G1A U2G G6A C66U A69G A70U C71U	-0.33
U2G A69G A70U	-0.00206
G1A U2C G6A A43C C66U A70U C71U	-0.301
G1A G6A C27U C66U A70U	-0.431
U2C G6U C27U C46U A70U	-0.13

Variant	yeast fitness (ln)
U2G G6U C27U C46U C66A A69G A70U	-0.0283
G1A U2C G6A C27U C46U C66U A69G A70U C71U	-0.327
G6U A43C C66U C71U	-0.422
U2C G6U C46U C66A A70U	0.000469
G1A G6A C27U A43C C66A A69G A70G C71U	-0.299
G6U C46U C66A A69G A70U	-0.302
G6U C46U C66A A69G A70G	-0.00994
G1A U2C A43C C66A A70G C71U	-0.128
G1A U2C G6U C27U A43C C66A A70G	-0.299
G1A U2G C46U C66U C71U	-0.117
U2C C46U C66U A69G A70U	-0.0518
U2C G6U A43C C66U A69G A70G C71U	-0.352
U2G G6A C27U C46U C66A A70G	-0.16
U2G G6U C27U A43C C46U C66A A70G C71U	-0.197
G1A G6A C27U C46U C66U A69G A70U	-0.468
U2C G6U C27U C66A A70G C71U	-0.0263
G1A U2C G6A A43C C46U C66U A70U	-0.0467
A43C C66A A70G	-0.0269
G1A G6U A43C C46U C66A A70U	-0.242
G1A G6U C66A A69G A70U	-0.0798
A43C	0.000879
G6U C27U C46U C66A	-0.00348
G1A U2C C27U C71U	-0.238
U2C C27U A69G C71U	-0.102

Variant	yeast fitness (ln)
G1A U2G G6U C27U C66U	-0.38
A43C C66A A69G A70G C71U	-0.159
G1A U2G G6A C27U C46U C66U A69G A70G	-0.272
U2C G6A A43C C46U A70U	-0.0234
C27U C46U C66U C71U	-0.376
G1A G6A C27U C66A A70G C71U	-0.473
G1A U2G C27U A43C C46U A69G A70G C71U	-0.221
U2G G6A C27U C46U A69G A70G C71U	-0.194
U2G G6U A43C C46U C66A A70U C71U	-0.135
U2G C27U A43C C46U C66U A70G C71U	-0.231
G6A C27U A69G A70G C71U	-0.265
A43C A69G A70U	-0.0328
U2C C27U C46U C66A A70U C71U	-0.134
G6A A70G	-0.194
G1A A43C C46U C66A A70U C71U	-0.189
G1A U2G G6A C46U A70G	-0.176
G1A U2G G6U C27U C46U A69G A70G	-0.474
U2G G6A C27U C46U C66U A69G C71U	-0.277
C66U A69G C71U	-0.166
G6A C27U C46U C66A A70U C71U	-0.234
G1A U2G G6A C27U C66A A70G	-0.296
U2G C27U A43C C46U C66A A69G A70U C71U	-0.498
U2C G6A A43C A70G C71U	-0.129
G6A A43C C46U C66U A70U	-0.183

Variant	yeast fitness (ln)
U2C G6A C46U C66U A69G A70G	-0.0132
U2G G6U C46U A69G C71U	-0.129
U2G G6A C66U A70G C71U	-0.253
G1A U2G G6A C46U C66U A70U C71U	-0.00784
G1A U2C G6U C27U C46U C71U	-0.0687
U2C G6A C27U A43C C46U A69G A70U	-0.122
G1A U2G G6U C27U C46U C66A C71U	-0.175
G1A U2G G6A C66U A69G A70G C71U	-0.366
U2G G6A C27U A43C C46U A70G C71U	-0.201
G1A U2G A43C C66U A69G C71U	-0.497
U2G G6U C27U C66U A69G C71U	-0.427
U2G C46U C66A A70G	-0.0687
G1A A43C A70U C71U	-0.32
U2C A43C C46U C66A A69G A70U	-0.0111
G1A U2G C27U A43C C46U C66U A69G A70G	-0.282
U2G C27U C66A A69G A70U	-0.155
G6U A43C C66A A69G C71U	-0.368
U2C G6U A43C C46U C71U	-0.125
G1A G6A C27U C46U A69G A70G	-0.224
G6U A43C C66A A70G C71U	-0.177
G1A U2C C46U C66U A70U C71U	-0.175
G1A U2C G6A	0.00615
G6U C27U A43C C46U C66A A69G	-0.0652
G6U C46U C66A A70U C71U	-0.394

Variant	yeast fitness (ln)
U2C G6U C27U C46U A69G A70G	-0.274
U2G A43C C46U A70G C71U	-0.149
U2G G6U A43C C66A A69G A70U C71U	-0.355
G1A U2G G6U C46U C66A A70G	-0.258
U2G G6A C27U C46U A70U C71U	-0.143
G1A U2G C27U A43C C66U A69G A70G C71U	-0.294
U2G G6A C27U C46U A70G	-0.0986
G1A U2G A43C C46U C66U A70G	-0.22
G1A G6A C27U A43C C46U C66A A70U	-0.192
G1A U2G G6A C27U C66U A69G A70U	-0.26
G1A U2G A43C C66A C71U	-0.228
G1A G6A C27U A43C C46U C66U A69G A70U	-0.471
G1A G6U C27U C66A C71U	-0.0761
U2G G6U A43C C46U C66U A69G A70G C71U	-0.348
U2G C27U A43C C46U C66A	-0.124
G1A U2G C27U C66U A69G A70U	-0.35
G1A U2G C27U A69G A70G	-0.242
G6U C27U C46U C66U A70U	-0.19
G1A U2C G6U C27U C46U C66A A69G A70U	-0.116
G6A C27U C46U C66U A69G C71U	-0.446
G6U C27U C66A A70U	-0.17
U2G G6U C27U A70G C71U	-0.285
G1A U2C A43C C46U C66U A69G A70U	-0.195
